Here are results for 13 compounds from ChEMBL document CHEMBL1122650, “Synthesis and central nervous system properties of 2-[(alkoxycarbonyl)amino]-4(5)-phenyl-2-imidazolines” (J Med Chem, 1984).

Data set [1] can be described thus: HPLC capacity factor (k'). Type of data set: ADME.
The species named for data set [2] is Mus musculus. In words: Compound was evaluated for maximal electroshock antagonism (MES) against mice; Inactive. Type of data set: functional, organism-based. The method in brief: (§1)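 Male HLa (ICR) BR mice, groups of eight to ten, dosed ip (aqueous solution) 15 min before transcorneal electroshock (50 mA, 0.2 s). End point: abolition of tonic hind-limb extension; quantal ED50 by Litchfield-Wilcoxon.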

For data set [3], the species on record is Mus musculus. Nature of the data set: Mouse behavior activity was determined; Inactive. In kind it is functional, organism-based. The method in brief:
(§2)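 Male Simonsen (ICR) fBR mice, 18-24 g, groups of three, given 3, 10, 30, 100, 300 or 1000 mg/kg ip as aqueous solution and observed for behavioral profile; deaths followed up to 7 days.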

The species entered for data set [4] is Mus musculus. Nature of the data set: Evaluated for antagonism of reserpine induced hypothermia. Type of data set: functional. The method in brief: (§3)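 Male HLa (ICR) BR mice, 18-24 g, in groups of eight; reserpine 5 mg/kg ip given 2 h before oral test compound as aqueous solution. Rectal temperature taken hourly; 1-4-h hypothermia assessed by analysis of variance.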

A short description of data set [5]: Lethal dose in mouse, in groups of ten. Type of data set: toxicity, organism-based. The note with it: in vivo.
For data set [6], the system named is Mus musculus. Nature of the data set: Evaluated in vivo for reserpine hypothermia after oral administration in mouse. Minimum active dose was reported; Inactive. Type of data set: functional, organism-based. The method in brief:
as §3

For data set [7], the species on record is Mus musculus. In words: Compound was evaluated for maximal electroshock antagonism (MES) against mice. In kind it is functional. The method in brief: as §1
(In general: In the maximal electroshock model the usual endpoint is tonic extension of the hind limbs.)

Data set [8] has as its system Mus musculus. Nature of the data set: Compound was evaluated in vivo for reserpine hypothermia after oral administration in mouse. Minimum active dose was reported; Inactive. In kind it is functional, organism-based. The method in brief: as §3
Data set [9] is filed under the species Mus musculus. In words: Evaluated for antagonism of reserpine induced hypothermia;I= Inactive. In kind it is functional, organism-based. The procedure, abridged:
as §3

Data set [10] is filed under the species Mus musculus. In words: Mouse behavior activity was determined; Dwk=Depressant Weak. Type of data set: functional, organism-based. The method in brief:
as §2

For data set [11], the species on record is Mus musculus. Nature of the data set: Mouse behavior activity was determined; Dwk= Depressant Weak. In kind it is functional, organism-based. The procedure, abridged: as §2
The species entered for data set [12] is Mus musculus. Nature of the data set: Compound was evaluated for maximal electroshock antagonism (MES) against mice; Inactive. In kind it is functional, organism-based. The method in brief:
as §1

For data set [13], the species on record is Rattus norvegicus. Nature of the data set: Inhibition of the NE [3H]Norepinephrine uptake by rat brain slices In vitro. Type of data set: functional.
The species entered for data set [14] is Mus musculus. In words: Mouse behavior activity was determined; S-D=Stimulant-Depressant. In kind it is functional, organism-based. The method in brief: as §2
The species named for data set [15] is Rattus norvegicus. In words: Inhibition of the 5-HT [14C]5-HT uptake by rat brain slices In vitro. In kind it is functional. The method in brief: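 Rat cerebral cortex slices, 5 mg tissue per mL Krebs-Henseleit buffer, incubated at 37 °C with [3H]NE or [14C]5-HT; blanks at 4 °C, undosed controls. Stopped after 20 min by filtration; slice radioactivity counted; IC50 from linear regression of uptake inhibition.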

Data set [16] concerns Mus musculus. In words: Reserpine hypothermia antagonism in mouse administered perorally with 5 mg/kg of reserpine 2 hour prior to test compound administration. Type of data set: functional. To be noted: route oral.
For data set [17], the species on record is Mus musculus. Nature of the data set: Inhibition of radioactive NE [3H]norepinephrine uptake into mouse heart. In kind it is functional. The method in brief:
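Mice dosed ip (aqueous solution) before iv [3H]NE; hearts removed 3 h after label, washed, weighed, dissolved in Protosol and counted as dpm per mg tissue. Dose-response from linear regression.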

The species named for data set [18] is Mus musculus. Nature of the data set: Righting ability was determined in mice before rapid rolling (unaroused). In kind it is functional. The method in brief:
(§4)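 Male Simonsen (ICR) fBR mice, 18-24 g, groups of ten, dosed with aqueous compound. Righting ability checked before (unaroused) and after (aroused) rapid rolling in the hand; ED50 by Litchfield-Wilcoxon method.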

The species entered for data set [19] is Mus musculus. In words: Mouse behavior activity was determined;D= Depressant. In kind it is functional, organism-based. The method in brief: as §2
The species named for data set [20] is Mus musculus. Nature of the data set: Righting ability was determined in mice […] rapid rolling (aroused). Type of data set: functional. The method in brief:
as §4

The species entered for data set [21] is Mus musculus. In words: Mouse behavior activity was determined; Dwk= Depressant Weak. In kind it is functional, organism-based. The method in brief: as §2
The species named for data set [22] is Mus musculus. Nature of the data set: Righting ability was determined in mice after rapid rolling (aroused). In kind it is functional. The method in brief:
as §4

Data set [23] is filed under the species Mus musculus. Nature of the data set: Mouse behavior activity was determined; D = Depressant. Type of data set: functional, organism-based. The method in brief: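 Male Simonsen (ICR) fBR mice (18-24 g) given 3, 10, 30, 100, 300 or 1000 mg/kg ip as aqueous solution and observed for behaviour in groups of three.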
Data set [24] deals with Mus musculus. In words: Compound was evaluated in vivo for reserpine hypothermia after oral administration in mouse. Minimum active dose was reported, with the percent reversal at 10 mg/kg in parenthesis. In kind it is functional. The procedure, abridged:
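Male HLa (ICR) BR mice (18-24 g), groups of eight, dosed ip with 5 mg/kg reserpine 2 h before oral test compound given as aqueous solution. Rectal temperature measured hourly; 1-4-h thermia assessed by analysis of variance.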

For data set [25], the species on record is Mus musculus. Nature of the data set: Compound was evaluated for maximal electroshock antagonism (MES) against mice (values in parentheses indicates 95% confidence limits). In kind it is functional. The procedure, abridged:
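Male HLa (ICR) BR mice, groups of eight to ten, given compound ip as aqueous solution 15 min before transcorneal electroshock (50 mA, 0.2 s). End point was abolition of tonic hind-limb extension; quantal ED50 derived by Litchfield-Wilcoxon.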

Calls of active or inactive are those of the source. No cut-off for these calls is given here.

A word on the ED50: it is the dose that gives a 50% effect, or the effect in half of the subjects. The term LD50 denotes the dose expected to kill half of the subjects tested. A higher LD50 goes with a less toxic substance. `COC(=O)NC1=NC(c2ccc(CO)cc2)CN1C` (stereo unspecified): the “Log k'” value in data set [1] was -0.76. The ED50 entry in [2] and in [6] was “inactive” each time. Further, the Mouse behavior activity result in data set [3] was “inactive”. Moreover, in data set [4], the HYPO is <0.5 mg/kg. Further, in data set [5], the LD50 was > 1000 mg/kg.
As to `COC(=O)NC1=NC(c2ccc(SC)cc2)CN1C` (stereo unspecified), the “Log k'” value in data set [1] turned out to be 0.61. The compound also showed an ED50 in data set [7] of 100 mg/kg. Further, the ED50 result in data set [8] is “inactive”. In addition, in [9], the HYPO result was “inactive”.
In the case of `COC(=O)NC1=NC(c2ccc(C(F)(F)F)cc2)CN1` (stereo unspecified), the “Log k'” value in data set [1] is given as 0.56. The ED50 result in data set [2] and in data set [6] was “inactive” in each case. Also, the HYPO in [4] was >20 mg/kg. In addition, in data set [5], the LD50 amounted to 700 mg/kg. Moreover, the Mouse behavior activity entry in [10] is given as “Depressant - weak”.
In the case of `COC(=O)NC1=NC(c2ccc(C)cc2)CN1` (stereo unspecified), in data set [1], the “Log k'” value stood at 0.3. The Mouse behavior activity entry in data set [11] is “Depressant - weak”. For the same compound, the HYPO in data set [4] is >20 mg/kg. Moreover, in data set [5], the LD50 was > 1000 mg/kg. For the same compound, the ED50 entry in data set [12] was “inactive”.
What is called IC50 is the concentration that inhibits the measured activity by half. Read a high IC50 as a need for much substance. Regarding `NC1=NC(c2ccccc2)CN1` (stereo unspecified), in data set [1], the “Log k'” value is listed as -3.74. Also, the ED50 result in [2] was “inactive”. Further, the IC50 turned out to be 0.1 µM in data set [13] and 31 µM in data set [15]. In addition, the Mouse behavior activity result in [14] was “Stimulant-Depressant”. In data set [5], this compound came in with an LD50 of 300 mg/kg. In addition, the Reserpine hypothermia in [16] is < 10 mg/kg. Also, in [17], the median effective dose (ED50) was 0.3 mg/kg.
As for `CCOC(=O)NC1=NC(c2ccccc2Cl)CN1C` (stereo unspecified), the “Log k'” value in data set [1] turned out to be 0.82. Also, the Loss of righting reflex in data set [18] is 30 mg/kg; in [20], 64 mg/kg. Further, in data set [19], the Mouse behavior activity result is reported as “Depressant”. For the same compound, the IC50 in [13] is 30 µM; in data set [15], 150 µM. The ED50 in data set [7] stood at 28 mg/kg; in [17], 34 mg/kg. Further, in data set [4], the HYPO was <0.5 mg/kg. For the same compound, in data set [5], the LD50 was found to be 200 mg/kg. Besides, the Reserpine hypothermia in data set [16] was determined as 0.15 mg/kg.
As for `CN(C)CCCN1c2ccccc2CCc2ccccc21` [IMIPRAMINE], the IC50 in data set [13] amounted to 3.8 µM; in data set [15], 5.3 µM. Moreover, the Mouse behavior activity entry in [14] is listed as “Stimulant”. Besides, the ED50 in [7] is 15 mg/kg; in [17] it was 6.7 mg/kg. In addition, the HYPO in data set [4] is <0.5 mg/kg. Besides, the Reserpine hypothermia in [16] is 0.63 mg/kg.
As for `CCC(=O)NC1=NC(c2ccccc2)CN1` (stereo unspecified), the “Log k'” value in data set [1] is reported as 0.17. Moreover, the Mouse behavior activity entry in [21] is given as “Depressant”. This compound registered an ED50 in data set [7] of 75 mg/kg. The HYPO in [4] was >20 mg/kg. Also, the LD50 in [5] came to 500 mg/kg.
`CCOC(=O)NC1=NC(c2ccc(CO)cc2)CN1C` (stereo unspecified): the “Log k'” value in [1] was -0.29. The ED50 entry in data set [2] is “inactive”. Also, the Mouse behavior activity entry in [3] was “inactive”. This compound displayed a 50% lethal dose (LD50) in [5] of 500 mg/kg.
As for `COC(=O)NC1=NC(c2ccccc2F)CN1` (stereo unspecified), the Loss of righting reflex was 210 mg/kg in data set [18] and 234 mg/kg in data set [22]. Moreover, in data set [19], the Mouse behavior activity entry is “Depressant”. The compound further came in with an ED50 in data set [7] of 54 mg/kg. Further, the HYPO in data set [4] is <0.5 mg/kg. The LD50 in data set [5] was 255 mg/kg.
Regarding `CCCCCCc1ccc(C2CN=C(NC(=O)OC)N2)cc1` (stereo unspecified), the “Log k'” value in [1] is 2.28. The compound also registered a median lethal dose (LD50) in data set [5] of 200 mg/kg. Moreover, the HYPO entry in [9] is “inactive”. Also, the ED50 entry in data set [12] is “inactive”. Further, in data set [10], the Mouse behavior activity result is listed as “Depressant - weak”.
As to `CN1C(=O)CN=C(c2ccccc2)c2cc(Cl)ccc21` [DIAZEPAM], the Loss of righting reflex in data set [18] amounted to 67 mg/kg; in [20], 136 mg/kg. Moreover, the Mouse behavior activity entry in data set [23] was “Depressant”. Further, the figures for the ED50 in data set [24] and in [25] were 1 mg/kg and 7 mg/kg, respectively.
With `COC(=O)NC1=NC(c2cccc(Cl)c2)CN1` (stereo unspecified), in data set [1], the “Log k'” value is reported as 0.4. The Mouse behavior activity entry in [11] is reported as “Depressant - weak”. The ED50 in data set [7] was 48 mg/kg. Also, in data set [5], the median lethal dose (LD50) came out at 300 mg/kg.
